PMC4174992 (The Journal of Physical Chemistry. B, 2014)
Where two headings read alike, the source gives them in different places.

How the values were obtained:
[1] = Ion-mobility mass spectrometry; format: physicochemical; conditions: IM-MS, 200 μM in water
[2] = Atomic force microscopy; format: physicochemical
Outline: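 Samples were N-acetyl/C-amide peptides at 200 μM in water, with no buffer, to slow aggregation and limit charge screening. Peptide stocks were made in filtered deionized water, flash-frozen and kept at −80 °C. AFM height images were taken at 1 Hz with 512 × 512 points, fibrils masked and first-order flattened. Each fibril or granular-aggregate height and length is the mean of 20 measurements.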

[3] = test system: embryonic rat hippocampal neurons; conditions: Busciglio and co-workers; cited from earlier work
[4] = cited from earlier work

Substance: Ac-Aβ(25–35)-NH2: amphipathic amyloid-β fragment containing the hydrophobic hexapeptide GAIIGL (Ac-GSNKGAIIGLM-NH2; UniProt P05067 696-706, looked up, fragment)
- largest oligomers observed ([1]; heteroligomers from 1:1 mixture): hexamers and nonamers
- onset of cross-section deviation from isotropic oligomer model ([1]; indicates extended oligomers): starting at the trimer stage
- aggregates observed by AFM (1 week) ([2]; 1 week incubated, 200 μM in water, mixture at 1:1): abundant fibrillar aggregates
- time to fibrillar aggregates ([2]; fresh peptide, in water): within an hour

Substance: Aβ(1–40): full length Aβ isoform
- result compared with Aβ(25–35) effect on neurons [3]: similar

Substance: NFLVHSS
- aggregation strength (class 6 steric zipper) ([4]; PDB ID 3FTH): weakly aggregating

Substance: YVVFL
- aggregation strength (class 6 steric zipper) ([4]; PDB 4OLR / 4ONK): weakly aggregating

Substance: YVVFV
- aggregation strength (class 6 steric zipper) ([4]; PDB 4OLR / 4ONK): weakly aggregating
